Screening results from PubChem.
RGS4 inh: inhibitors of human RGS4; AID 463165; actives 0.45% (n = 310,000); P49798; HEK293 M3R/RGS4 inducible, Fluo-4 calcium flux; active compounds read high; triggered by carbachol at its EC20; B-score at 10 µM;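 active = B-score, a plate-corrected calcium signal, over three deviations above library mean, with baseline fluorescence within five deviations of library mean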;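 also: RGS4 expression induced by doxycycline in cells with stable M3 receptor; B-score is computed from the integrated fluorescence ratio over baseline after carbachol; higher B-score means a larger calcium signal and so more RGS4 inhibition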
Target sequence (P49798 whole entry, looked up): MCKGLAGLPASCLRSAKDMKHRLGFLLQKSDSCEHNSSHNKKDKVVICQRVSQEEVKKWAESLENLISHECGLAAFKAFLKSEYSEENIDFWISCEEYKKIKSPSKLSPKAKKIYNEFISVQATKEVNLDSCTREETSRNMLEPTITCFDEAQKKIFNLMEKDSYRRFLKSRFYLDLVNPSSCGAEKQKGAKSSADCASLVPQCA
MrgX1 antagonist: human MrgX1 receptor antagonism, primary screen; MRGX1-HEK293 calcium flux, Fluo-4, BAM8-22 antagonism; active compounds read low; B-score at 10 µM; actives 1.3% (n = 310,000); AID 588676;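 active = calcium-response B-score plate-corrected more than 3 library SD below zero, starting fluorescence within 5 deviations, no agonist response on first addition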;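 also: peak minus trough fluorescence over baseline after final BAM8-22 challenge near maximal dose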
Target sequence (Q96LB2 whole entry, looked up): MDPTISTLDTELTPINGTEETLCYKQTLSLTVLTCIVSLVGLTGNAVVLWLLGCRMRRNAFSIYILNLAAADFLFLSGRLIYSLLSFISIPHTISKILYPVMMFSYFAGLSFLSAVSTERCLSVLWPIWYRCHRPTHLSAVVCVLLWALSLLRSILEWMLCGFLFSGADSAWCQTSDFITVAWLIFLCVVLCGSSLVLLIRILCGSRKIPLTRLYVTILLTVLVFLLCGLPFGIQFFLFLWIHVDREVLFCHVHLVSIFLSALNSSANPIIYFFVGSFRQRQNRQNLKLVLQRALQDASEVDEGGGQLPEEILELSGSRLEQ
Lipid droplet: modulators of hepatic lipid droplet formation. AID 1656. actives 0.4% (n = 240,000). AML12 mouse hepatocytes, oleate lipid droplets, BODIPY imaging. inhibition, % at 6.5 µM;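 active = lipid droplet intensity inhibited by at least 50%, with more than 500 cells counted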
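material = mouse AML12 hepatocyte cell line, fixed after treatment | also added = 100 µM oleic acid challenge | doses = compound at 6.5 µM only | schedule = overnight exposure | technique = Image-based BODIPY and DAPI two-channel analysis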
MrgX1 allo act: allosterically activates human MrgX1 receptor signaling. B-score at 10 µM. AID 588675. Q96LB2. actives 0.63% (n = 310,000). MrgX1-HEK293, Fluo-4 calcium flux, FDSS; active compounds read high;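 active = plate-corrected calcium response at least 3 library SD above typical, normal starting fluorescence, not activating the receptor alone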;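 also: compound read alongside a low EC10 to EC30 dose of BAM8-22 agonist; peak minus trough fluorescence over baseline measured at the second addition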
MrgX1 agonist: agonists of human MrgX1 receptor; Q96LB2; MrgX1-HEK293 cells, Fluo-4 calcium fluorescence, agonist mode; active compounds read high; B-score at 10 µM; actives 0.44% (n = 310,000);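 active = calcium response B-score plate-corrected fluorescence ratio at least 3 library SD, with starting fluorescence B-score inside 5 SD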
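System: HEK293 cells stably expressing human MrgX1 receptor; Dosing: test compound in the initial addition of three; Schedule: overnight plating, then 30 min 37 °C plus 30 min room-temperature dye loading; Detection: kinetic calcium dye fluorescence, Fluo-4 NW; Controls: per-plate positive and negative controls for Z′ factor.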
RGS4 act: RGS4 potentiation or activation | B-score at 10 µM | HEK293 M3R/inducible RGS4, carbachol calcium flux Fluo4; active compounds read low | actives 0.92% (n = 310,000);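 active = B-score of the integrated calcium signal more than 4 SD below the library mean, with starting fluorescence not abnormally high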;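 also: negative B-score means reduced calcium response which marks RGS4 activation or potentiation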
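Assay system: HEK293 FlpIn-TREx cells, stable M3R, doxycycline-inducible RGS4 / Probe or stimulus: carbachol, ECmax concentration / Times: overnight RGS4 induction, 30 min dye load 37 °C, 20 min compound RT / Signal: kinetic calcium fluorescence imaging with Fluo4-AM dye, 2 µM / Measure: Agonist-evoked peak-minus-minimum fluorescence over baseline, integrated ratio, B score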
RGS4 inh valid: RGS4 inhibitor validation; calcium response, % at 10 µM; shares compounds with RGS4 inh; actives 65% (n = 1,700); HEK293 M3R/RGS4, carbachol calcium Fluo-4 fluorescence; carbachol added at its EC20; 0 = buffer wells, 100 = carbachol control;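 active = duplicate-averaged calcium response above the buffer-only control mean plus 5 SD of those controls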;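 also: integrated fluorescence ratio F max minus min over baseline F0; higher response in RGS4-induced cells means RGS4 inhibition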
RGS4 uninduced: checks RGS4 inhibitor effects in non-induced HEK293 M3R cells; shares compounds with RGS4 inh; carbachol calcium Fluo-4; submaximal (EC20) carbachol stimulus; buffer wells 0%, carbachol control wells 100%; activity (percent), % at 10 µM; actives 20% (n = 1,900); AID 493000; call rule not given here;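 also: RGS4 induction absent so cells express M3R without RGS4; higher means more calcium signal and flags a non-specific hit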
RGS4 inh ctr2: signal in non-induced cells without carbachol, RGS4 inhibitor counter-screen | shares compounds with RGS4 inh | HEK293 M3R/RGS4 non-induced, Fluo-4 calcium, no carbachol; normalised: buffer wells 0%, carbachol wells 100% | calcium response (agonist-mode artifact), % at 10 µM | actives 22% (n = 1,900);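 active = duplicate-averaged calcium rise in uninduced cells above buffer wells' mean plus 5 SD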
An asterisk follows results filed as active. Only some compounds are listed: those with a hit (about 3.8% of all), similar ones and a draw of the others.

Results for CCC(=O)OCCNc1cc(Sc2nc3ccccc3s2)c2nonc2c1[N+](=O)[O-] ?
RGS4 inh: inactive; MrgX1 antagonist: inactive; MrgX1 allo act: inactive; MrgX1 agonist: inactive; RGS4 act: inactive

How did O=C(NCC(=O)N1CCN(S(=O)(=O)c2ccccc2)CC1)c1ccc(Br)o1 do in these assays?
RGS4 inh: inactive; MrgX1 antagonist: inactive; MrgX1 allo act: inactive; MrgX1 agonist: inactive; RGS4 act: inactive

Results for Cc1cccc(CNc2ccc(C(CC(N)=O)NC(=O)c3cccc(Br)c3)cc2[N+](=O)[O-])c1 (stereo not drawn) ?
RGS4 inh: inactive; MrgX1 antagonist: inactive; Lipid droplet: 11; MrgX1 allo act: inactive; MrgX1 agonist: inactive; RGS4 act: inactive

What do the screens show for `CCOC(=O)c1c(C)[nH]c(C(=O)CN2C(=O)NC(C)(c3ccc4ccccc4c3)C2=O)c1C` (stereo not drawn)?
RGS4 inh: 5.7*; MrgX1 antagonist: inactive; MrgX1 allo act: inactive; MrgX1 agonist: inactive; RGS4 act: inactive; RGS4 inh valid: 9.0%*; RGS4 uninduced: inactive; RGS4 inh ctr2: inactive

How did COc1ccc(C)cc1S(=O)(=O)Nc1ccc(-n2c(C)nc3ccccc3c2=O)cc1 do in these assays?
RGS4 inh: inactive; MrgX1 antagonist: inactive; MrgX1 allo act: inactive; MrgX1 agonist: inactive; RGS4 act: inactive

Results for COC(=O)c1ccc(N2NC(=O)/C(=C/c3ccc(OC)c(OC)c3)C2=O)cc1 ?
RGS4 inh: 6.2*; MrgX1 antagonist: inactive; Lipid droplet: 0; MrgX1 allo act: inactive; MrgX1 agonist: inactive; RGS4 act: inactive; RGS4 inh valid: 20%*; RGS4 uninduced: 40%*; RGS4 inh ctr2: inactive

Results for COc1cccc(/C=C/C(=O)c2ccc(C)c([N+](=O)[O-])c2)c1 ?
RGS4 inh: 8.9*; MrgX1 antagonist: inactive; Lipid droplet: -7; MrgX1 allo act: inactive; MrgX1 agonist: 32*; RGS4 act: inactive; RGS4 inh valid: inactive; RGS4 uninduced: 40%*; RGS4 inh ctr2: inactive

Results for Cc1cccc(NC(=O)COc2coc(CN3CCN(c4ccccc4)CC3)cc2=O)c1C ?
RGS4 inh: inactive; MrgX1 antagonist: inactive; MrgX1 allo act: inactive; MrgX1 agonist: inactive; RGS4 act: inactive

Results for O=C(O)CN1C(=O)/C(=C/c2ccccc2Cl)Oc2ccccc21 ?
RGS4 inh: 6.5*; MrgX1 antagonist: inactive; Lipid droplet: -1; MrgX1 allo act: inactive; MrgX1 agonist: inactive; RGS4 act: inactive; RGS4 inh valid: 22%*; RGS4 uninduced: 31%*; RGS4 inh ctr2: inactive

What do the screens show for `COc1ccc(NC(=S)NNC(=O)COc2ccc(Cl)cc2Cl)cc1`?
RGS4 inh: inactive; MrgX1 antagonist: inactive; Lipid droplet: 20; MrgX1 allo act: inactive; MrgX1 agonist: inactive; RGS4 act: inactive

What do the screens show for `Nc1ccc(C(=O)Nc2nccs2)cc1`?
RGS4 inh: inactive; MrgX1 antagonist: inactive; Lipid droplet: 12; MrgX1 allo act: inactive; MrgX1 agonist: inactive; RGS4 act: inactive

How did Cc1ccc(/C=C/C(=O)NC2CCCCCCC2)o1 do in these assays?
RGS4 inh: 8.8*; MrgX1 antagonist: inactive; Lipid droplet: 1; MrgX1 allo act: inactive; MrgX1 agonist: inactive; RGS4 act: inactive; RGS4 inh valid: 22%*; RGS4 uninduced: inactive; RGS4 inh ctr2: inactive

What do the screens show for `O=C(c1cc(-c2ccccc2)n[nH]1)N1CCc2c([nH]c3ccccc23)C1c1ccccn1` (stereo not drawn)?
RGS4 inh: 7.3*; MrgX1 antagonist: inactive; Lipid droplet: 28; MrgX1 allo act: inactive; MrgX1 agonist: inactive; RGS4 act: inactive; RGS4 inh valid: 27%*; RGS4 uninduced: 30%*; RGS4 inh ctr2: inactive

What do the screens show for `COc1cccc(/C=C2/C(=O)NN(c3ccc(F)cc3)C2=O)c1`?
RGS4 inh: inactive; MrgX1 antagonist: inactive; Lipid droplet: 18; MrgX1 allo act: inactive; MrgX1 agonist: inactive; RGS4 act: inactive; RGS4 uninduced: inactive; RGS4 inh ctr2: inactive

What do the screens show for `CCCc1ccc(-c2cc(NC(=O)CSc3nnc(N)s3)n(-c3ccccc3)n2)cc1`?
RGS4 inh: 8.8*; MrgX1 antagonist: inactive; Lipid droplet: -2; MrgX1 allo act: inactive; MrgX1 agonist: inactive; RGS4 act: inactive; RGS4 inh valid: 20%*; RGS4 uninduced: inactive; RGS4 inh ctr2: inactive

How did CCCCCCSc1ccc([C@@H]2[C@H]3C(=O)N(CC)C(=O)[C@H]3[C@]3(C(=O)OC)CCCN23)cc1 do in these assays?
MrgX1 antagonist: inactive; MrgX1 allo act: inactive; MrgX1 agonist: inactive

How did Cc1cccc(-n2nc(C)c3c(C(=O)O)cc(-c4cccs4)nc32)c1 do in these assays?
RGS4 inh: 9.5*; MrgX1 antagonist: inactive; Lipid droplet: 26; MrgX1 allo act: inactive; MrgX1 agonist: inactive; RGS4 act: inactive; RGS4 inh valid: 19%*; RGS4 uninduced: 30%*; RGS4 inh ctr2: inactive

How did CCN(c1cccc(C)c1)S(=O)(=O)c1cccc2nsnc12 do in these assays?
RGS4 inh: inactive; MrgX1 antagonist: inactive; Lipid droplet: -21; MrgX1 allo act: inactive; MrgX1 agonist: inactive; RGS4 act: inactive

What do the screens show for `CCOC(=O)c1nn(C23CC4CC(CC(C4)C2)C3)c2c1C(=O)N(c1ccc(C)cc1)C2=O`?
RGS4 inh: 5.2*; MrgX1 antagonist: inactive; MrgX1 allo act: inactive; MrgX1 agonist: inactive; RGS4 act: inactive; RGS4 inh valid: inactive; RGS4 uninduced: inactive; RGS4 inh ctr2: 100%*
